This sample holds only a part of the variants without activity.

B1: tRNA (parent)
chain: GUUCCGUUGGCGUAAUGGUAACGCGUCUCCCUCCUAAGGAGAAGACUGCGGGUUCGAGUCCCGUACGGAACG

In the series the parent is B1. Kind of series: yeast fitness relative to wild type (ratio to wild type); higher = fitter; tRNA-Arg(CCU), competitive growth, 37 C, YPD. The method in brief: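 Amplicons of the tRNA-Arg(CCU) gene were sequenced, 100-nucleotide paired-end, from the start population and from each end population of a pooled yeast competition. The competition, in six parallel replicates, lasted 24 hours in YPD at 37°C. Fitness relative to wild type was calculated from changes in genotype frequencies. Genotypes had to have ≥ 100 starting reads, and estimates < 0.5 were set to 0.5.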
In the case of U7A G9C G17C C49U C62G, the yeast fitness is at most 0.5.
As to U7A G9C C30U C34G, the yeast fitness is at most 0.5.
The value for U7A G10C U26C C27G U32A was at most 0.5; that for U7A C29U C33U U54A was at most 0.5; that for U7A G18A C33A G38C was at most 0.5.
As for U7A C29U A37C U53A C55U C60A, the yeast fitness is at most 0.5.
The value for U7A G10A A15U G56A A69U was at most 0.5; that for U7A C29U C34A G50C A65C was at most 0.5.
Regarding U7A C29A G50C, the yeast fitness was at most 0.5.
With U7A C31G U64A C66U G68C the figure was at most 0.5; with U7A C33G, 0.59; with U7A C33U, 0.592.
The value for U7A G9A U13A G56A was 0.535; that for U7A G10A A20C C29A C61U C66U was at most 0.5; that for U7A G9C G17C G48A U54A was at most 0.5.
With U7A G10A C33A A36C A69C the figure was at most 0.5; with U7A G38A, 0.695; with U7A G17C C24G C29A G48C, at most 0.5.
For U7A C34A C46U, the yeast fitness is at most 0.5.
U7A G10A A40G C60U: the yeast fitness is at most 0.5.
The value for U7A C27A U28C C49A was 0.622; that for U7A G10C C30G C34U was at most 0.5; that for U7A G9C G17C G48A was 0.525.
The value for U7A C27A G50C C60U A70C was at most 0.5; that for U7A C31A G39C G56C was at most 0.5; that for U7A G10A C33A A36C C61U C66U was at most 0.5.
The value for U7A C34G C62A was 0.696; that for U7A G23C C33G A42G C46U U64C was at most 0.5.
For U7A G23C C49G, the yeast fitness came out at 0.566.
For U7A G18A A36C U47A G68A, the yeast fitness came to 0.508.
For the variant U7A G10A A15U C46A, the yeast fitness was at most 0.5.
The value for U7A G38A A43U was 0.53; that for U7A C49U U59C C62G was at most 0.5.
The value for U7A C30A A70U was 0.601.
With U7A C29G U64C the figure was at most 0.5; with U7A C27A A65U, 0.603.
In the case of U7A G9C G17C G48A G67A, the yeast fitness is at most 0.5.
For the variant U7A G9C G17C G48A G67U, the yeast fitness is at most 0.5.
The value for U7A G17A G23A A45C U47A G50A was at most 0.5.
As for U7A C29A G58A C61G, the yeast fitness worked out at 0.604.
As for U7A C29G A70U, the yeast fitness was at most 0.5.
For the variant U7A C29U, the yeast fitness came out at 0.67.
In the case of U7A G10A A20C C29A U64C, the yeast fitness was at most 0.5.
On to U7A G18C C27G G38A, for which the yeast fitness was at most 0.5.
With U7A G10A A20C C29A U54A C55U the figure was at most 0.5; with U7A G9C G17C G48A C60U, at most 0.5.
On to U7A G10A C33A A36C A70U, for which the yeast fitness was at most 0.5.
The value for U7A C30U C46U C49U was at most 0.5; that for U7A C30U A65C was 0.633.
The value for U7A C62U was 0.888; that for U7A C60G A69G was 0.588; that for U7A G9A U13G G56A was at most 0.5.
As to U7A G9C G10A C30U C34G G68C, the yeast fitness was at most 0.5.
Turning to U7A C27A G67A, the yeast fitness is at most 0.5.
Turning to U7A G10A C33A A36C G67C, the yeast fitness is at most 0.5.
As for U7A C27U G52C, the yeast fitness came to 0.583.
As to U7A C31G G51A U64A C66U G68C, the yeast fitness is at most 0.5.
With U7A G23A C30U C33A G41C A42U the figure was at most 0.5.
The value for U7A C29G G67U was at most 0.5; that for U7A G23A C24U U35A C60A A69U was at most 0.5; that for U7A G23A C24U U35A C60A A69C was 0.706.
For U7A C29A G58A C61G G63A A70U, the yeast fitness was determined as 0.526.
Turning to U7A G25A A65U, the yeast fitness came to 0.765.
Take U7A G18C C27A C31G A43G: the yeast fitness was at most 0.5.
In the case of U7A C30G A43C A57U G58A, the yeast fitness was at most 0.5.
For the variant U7A C27U C30G G38C C49U A65G, the yeast fitness was 0.664.
On to U7A G12A C24U G25C A42U, for which the yeast fitness was at most 0.5.
Regarding U7A G23C C34G U35G A40U A70C, the yeast fitness is at most 0.5.
The value for U7A G18C U35C A70U was at most 0.5.
With U7A C34A the figure was 0.662.
For the variant U7A C55G, the yeast fitness is at most 0.5.
With U7A G23A C29A C61U the figure was 0.573.
Regarding U7A C29G G38A G44A C46U C62G, the yeast fitness was at most 0.5.
The value for U7A G38C A70G was at most 0.5; that for U7A G9C G17C G48A C66U was at most 0.5; that for U7A C29G C46G G58A was at most 0.5.
Take U7A G12C C27G C31A C46A G56C: the yeast fitness was found to be 0.587.
The value for U7A C27U U32C was 0.575; that for U7A G10C C22U C27G G67A was at most 0.5.
Consider U7A C55U A65G, for which the yeast fitness is at most 0.5.
The value for U7A C49A G56A was 0.594; that for U7A C29G A36C G67A was at most 0.5; that for U7A C30A C31G A43U U54G C62G was at most 0.5.
With U7A C60U the figure was 0.652.
Regarding U7A C60G, the yeast fitness is 0.561.
Turning to U7A G9C G17C A40U A65C, the yeast fitness was at most 0.5.
The value for U7A C27U C66A was at most 0.5; that for U7A C31G U64A C66U G68C A69G was at most 0.5.
The value for U7A G10A C30A A43C was at most 0.5.
The value for U7A C33A C46U G63U was 0.574.
As for U7A G10A A20C C29A G63A A70C, the yeast fitness was at most 0.5.
Take U7A C34G A40C A57U: the yeast fitness is at most 0.5.
With U7A C29G C46G the figure was at most 0.5.
Take U7A G23A C62U: the yeast fitness was at most 0.5.
The value for U7A C46G A69C was 0.607; that for U7A C60G G67C was at most 0.5; that for U7A G10A G41C A42U C46A C61G was 0.561.
Turning to U7A G9C G17C C46A G68C, the yeast fitness was at most 0.5.
With U7A C27U C46G the figure was 0.691; with U7A G9C G17C A43U G48A, at most 0.5.
The value for U7A G12A C34G C62U G68C was at most 0.5; that for U7A G10A C33A A36C G50U was at most 0.5.
Turning to U7A C33G C60G G63A, the yeast fitness was at most 0.5.
The value for U7A G39C A45G was at most 0.5; that for U7A C27U C30A A69U was at most 0.5; that for U7A G10C C22U C27G G50U C66U was at most 0.5.
With U7A C46G the figure was 0.787; with U7A G12C A14G A21C C24U G38A U54C C66A, at most 0.5; with U7A G10A A15U A43G G50A, 0.53.
In the case of U7A C49U C62G, the yeast fitness worked out at 0.603.
In the case of U7A G18C A70U, the yeast fitness turned out to be 0.662.
With U7A C49G G50C C62U the figure was at most 0.5.
In the case of U7A G9C G17C G48A C62A, the yeast fitness is at most 0.5.
With U7A G23C C31G C33U A42G G52C G58C the figure was at most 0.5; with U7A G23C C49G C66A, at most 0.5; with U7A G10A C33A A36C, at most 0.5.
The value for U7A G9C G17C C61U G68C was at most 0.5; that for U7A C27G C33A A36G G58A C66U was at most 0.5; that for U7A G10C A57U was at most 0.5.
With U7A G9C C30U C34G A37G G68C the figure was at most 0.5; with U7A C30U, 0.614; with U7A G10C A40G U53A G63A, at most 0.5.
U7A C30U G50C: the yeast fitness is at most 0.5.
U7A G10C G17A C22U C27G: the yeast fitness is at most 0.5.
With U7A C27A C29G C30G G51A, the yeast fitness was found to be 0.535.
For U7A G23A, the yeast fitness stood at 0.722.
Take U7A G23C: the yeast fitness is 0.519.
As to U7A G23A C60A, the yeast fitness was at most 0.5.
With U7A C34A A42C G58A the figure was at most 0.5; with U7A C27U A69U, 0.691; with U7A C27A C29G C30G U47A A70G, at most 0.5.
As to U7A G17C C24G C29A, the yeast fitness is at most 0.5.
The value for U7A C31G A70U was at most 0.5; that for U7A C29G A36G was at most 0.5; that for U7A C29G U32C G38A was at most 0.5.
Regarding U7A G23A C29A, the yeast fitness turned out to be 0.531.
With U7A G12A A20G G23A U26G the figure was at most 0.5; with U7A G10C G52A U54C C60G, 0.518.
The value for U7A G10C C27G U32A G56C was at most 0.5.
Take U7A G18U C31U C49G: the yeast fitness was at most 0.5.
With U7A G12C C34U the figure was at most 0.5; with U7A C49G C66A, at most 0.5; with U7A C46G A65C, 0.848.
The value for U7A C46G A65U was 0.686.
For the variant U7A C66G, the yeast fitness turned out to be 0.62.
The value for U7A G23A C29A C55A was at most 0.5; that for U7A C49G was 0.779; that for U7A C49A was 0.634.
With U7A C34U C55G, the yeast fitness is at most 0.5.
For U7A G9A U13A A70U, the yeast fitness was at most 0.5.
Consider U7A G39A C49A, for which the yeast fitness was at most 0.5.
For the variant U7A C33A A45C C49U, the yeast fitness was at most 0.5.
With U7A C46G G51A A65C the figure was at most 0.5; with U7A C30U C66U, at most 0.5.
Take U7A G10A C27A C30G G41C: the yeast fitness was at most 0.5.
With U7A G12C U54G the figure was 0.673.
Consider U7A C31G G63A, for which the yeast fitness was at most 0.5.
The value for U7A G10A C31G was at most 0.5; that for U7A G17C A37G C49A was at most 0.5.
U7A G18A U19G C62A: the yeast fitness amounted to 0.633.
The value for U7A C61G was 0.563.
In the case of U7A C31G, the yeast fitness came to 0.78.
On to U7A G39C, for which the yeast fitness was 0.608.
With U7A G23A A43U the figure was at most 0.5.
As to U7A G9C G17C G50A, the yeast fitness is at most 0.5.
The value for U7A G17A U32C was at most 0.5; that for U7A C55U G67C was at most 0.5.

These data come from the RNAGym collection of RNA variant scans (doi:10.1126/science.aae0568).
